We go through 29 compounds from ChEMBL document CHEMBL1828507, “Novel diarylpyridinones, diarylpyridazinones and diarylphthalazinones as potential HIV-1 nonnucleoside reverse transcriptase inhibitors (NNRTIs)” (Bioorg Med Chem, 2011).

Data set [1] concerns Human immunodeficiency virus 1. The data set can be described thus: Antiviral activity against wild type HIV1 BaL in human TZM-b1 cells after 48 hrs by luciferase assay. The format is functional, organism-based. The settings on record: Human immunodeficiency virus 1, BaL, TZM-b1, 48 h. An outline of the steps:
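Infected with 200 TCID₅₀ HIV-1 BaL, then 48 h culture and luciferase readout. Inhibition relative to untreated controls; EC50 by nonlinear regression. Triplicate wells, at least two independent experiments.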

Data set [2] deals with Human immunodeficiency virus type 1 reverse transcriptase (Human immunodeficiency virus 1, UniProt Q72547). Nature of the data set: Inhibition of wild type HIV1 reverse transcriptase.
For data set [3], the system named is Human immunodeficiency virus 1. The data set can be described thus: Ratio of TMC120 EC50 to compound EC50 for wild type HIV1 BaL infected in human TZM-b1 cells. The format is functional.
The nature of data set [4]: Selectivity index, ratio of CC50 for human TZM-bl cells to EC50 for wild type HIV1 BaL. Format: toxicity, cell-based. To be noted: read-out: Ratio CC50/EC50. An outline of the steps:
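SI taken as CC50/EC50. CC50 from a 48 h WST-1 viability assay (A450) in TZM-bl cells. EC50 from a 48 h luciferase readout in TZM-bl cells infected with 200 TCID₅₀ HIV-1 BaL after a 30 min compound pre-incubation with DEAE dextran. Both values by nonlinear regression.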

Data set [5] is described as follows: Cytotoxicity against human TZM-b1 cells infected with wild type HIV1 BaL after 48 hrs using formazan dye by WST1 assay. The format is cell-based. The settings on record: TZM-bl cells infected with wild type HIV1 BaL. An outline of the steps: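 WST-1 reagent added, and absorbance at 450 nm read after 90 min. Viability relative to untreated controls; CC50 by nonlinear regression. Three replicate wells, at least two independent experiments.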

Data set [6] has as its system Human immunodeficiency virus 1. The data set can be described thus: Antiviral activity against HIV1 BaL expressing reverse transcriptase V106A mutant infected in human TZM-bl cells after 48 hrs by luciferase assay. Format: functional, organism-based. To be noted: Human immunodeficiency virus 1, BaL.
Data set [7] concerns Human immunodeficiency virus 1. Nature of the data set: Antiviral activity against wild type HIV1 VI829 infected in human TZM-b1 cells after 48 hrs by luciferase assay. The format is functional, organism-based. To be noted: Human immunodeficiency virus 1, VI829, TZM-b1, 48 h.
The subject of data set [8] is Human immunodeficiency virus 1. Nature of the data set: Ratio of EC50 for HIV1 VI829 expressing reverse transcriptase Y181C mutant infected in human TZM-b1 cells to EC50 for wild type HIV1 VI829 in human TZM-b1 cells. The format is functional.
Data set [9] relates to Human immunodeficiency virus 1. Nature of the data set: Antiviral activity against HIV1 VI829 expressing reverse transcriptase Y181C mutant infected in human TZM-bl cells after 48 hrs by luciferase assay. To be noted: Human immunodeficiency virus 1, VI829, TZM-bl. Format: functional, organism-based.
Data set [10] relates to Human immunodeficiency virus 1. Nature of the data set: Ratio of EC50 for HIV1 BaL expressing reverse transcriptase V106A mutant infected in human TZM-bl cells to EC50 for wild type HIV1 BaL in human TZM-bl cells. Format: functional.

For orientation: pEC50 means the negative decadic logarithm of the EC50, by convention in mol/L. Low values mean a high EC50, high ones a low EC50. As usually defined, the pIC50 is the negative decadic logarithm of the IC50, by convention in mol/L. Lower therefore signals a large IC50. For orientation: CC50 means the concentration giving 50% cytotoxicity. Low values mean greater toxicity to the cells, high ones lower toxicity to the cells.

pEC50, pIC50: −log10 of the molar value. Bounds are passed on as bounds.

Consider `Cc1cc(C)c(Nc2ccc(=O)n(Nc3ccccc3)c2)c(C)c1`, for which the pEC50 in data set [1] is less than 5.00.

In data set [1], `N#Cc1ccc(Nn2cc(Nc3ccccc3)ccc2=O)cc1` showed a negative-log EC50 (pEC50) of less than 5.00.

In data set [1], `O=c1ccc(Nc2ccccc2)cn1Nc1ccccc1` showed a pEC50 of less than 5.00.

On to `N#Cc1ccc(Nc2ccc(=O)n(Nc3ccc(C#N)cc3)c2)cc1`, for which the pEC50 in data set [1] was less than 5.00.

Compound `Cc1cc(C)c(Nc2ccc(=O)n(Nc3ccc(C#N)cc3)n2)c(C)c1` had a negative-log IC50 (pIC50) in data set [2] of 3.26. The same compound showed a pEC50 in data set [1] of 5.86. The “Ratio EC50” value in [3] turned out to be 700. Further, in [4], the selectivity ratio is more than 69. For the same compound, the CC50 at 48 h in data set [5] is more than 100 µM.

In data set [1], `Cc1cc(C)c(Nc2ccc(=O)n(Nc3ccc(C(F)(F)F)cc3)n2)c(C)c1` showed a pEC50 of less than 5.00.

Consider `Cc1cc(C)c(Nc2ccc(=O)n(Nc3cccc(C#N)c3)n2)c(C)c1`, for which, in data set [1], the pEC50 is less than 5.00. For the same compound, the selectivity ratio in data set [4] is less than 1. The compound also yielded a CC50 at 48 h in [5] of 5.04 µM.

Regarding `Cc1cc(C)c(Oc2ccc(=O)n(Nc3ccc(C#N)cc3)n2)c(C)c1`, the pEC50 in data set [6] was 5.95; in data set [7], 6.80; in data set [9], less than 5.00; in data set [1] it was 6.16. Moreover, in data set [2], the pIC50 was 4.00. The “Ratio EC50” value in data set [8] is more than 64; in data set [10], 2. In [4], the selectivity ratio is 29. Moreover, the CC50 at 48 h in data set [5] was found to be 19.9 µM.

Take `Cc1cc(C)c(Oc2ccc(=O)n(Nc3ccc(C(F)(F)F)cc3)n2)c(C)c1`: the pEC50 in [1] was 5.00. Further, the selectivity ratio in data set [4] is 2.1. In data set [5], half-maximal cytotoxicity (CC50 at 48 h) was put at 21.2 µM.

Compound `Cc1cc(C)c(Oc2ccc(=O)n(Nc3ccc(F)cc3)n2)c(C)c1` gave a pEC50 in data set [1] of 5.02. Further, in data set [4], the selectivity ratio came out at 2.4. The same compound yielded a CC50 at 48 h in data set [5] of 23.5 µM.

`Cc1cc(C)c(Oc2ccc(=O)n(Nc3ccc(Cl)cc3)n2)c(C)c1` had a negative logarithm of the EC50 (pEC50) in data set [1] of 5.40. Besides, the selectivity ratio in data set [4] amounted to 5.6. In [5], this compound registered a CC50 at 48 h of 22.3 µM.

As for `Cc1cc(C)c(Oc2ccc(=O)n(Nc3cccc(C#N)c3)n2)c(C)c1`, in data set [1], the pEC50 is less than 5.00.

In the case of `Cc1cccc(C)c1Oc1ccc(=O)n(Nc2ccc(C#N)cc2)n1`, the pEC50 in [1] is 5.12. For the same compound, the selectivity ratio in data set [4] is more than 13. The CC50 at 48 h in [5] is more than 100 µM.

For the compound `Cc1cccc(C)c1Oc1ccc(=O)n(Nc2ccc(F)cc2)n1`, the pEC50 in data set [1] was less than 5.00.

In data set [1], `Cc1cccc(C)c1Oc1ccc(=O)n(Nc2cccc(C#N)c2)n1` gave a pEC50 of less than 5.00.

In [1], `Cc1cccc(C)c1Oc1ccc(=O)n(Nc2ccccc2)n1` showed a pEC50 of less than 5.00.

On to `Cc1cc(C#N)cc(C)c1Oc1ccc(=O)n(Nc2ccc(C#N)cc2)n1`, for which, in [1], the pEC50 is 5.76. Besides, in data set [4], the selectivity ratio is 14. In [5], this compound showed a CC50 at 48 h of 24.7 µM.

`Cc1cc(C#N)cc(C)c1Oc1ccc(=O)n(Nc2cccc(C#N)c2)n1` gave a pEC50 in data set [1] of less than 5.00.

In the case of `Cc1cc(Cl)cc(C)c1Oc1ccc(=O)n(Nc2ccc(C#N)cc2)n1`, the pEC50 in [6] was 5.34; in [7], 6.30; in data set [9], less than 5.00; in data set [1] it was 6.22. For the same compound, the “Ratio EC50” value in data set [8] is listed as more than 20; in [10], 8. The selectivity ratio in data set [4] stood at 23. The compound further came in with a CC50 at 48 h in data set [5] of 14.1 µM.

With `Cc1cc(Cl)cc(C)c1Oc1ccc(=O)n(Nc2cccc(C#N)c2)n1`, the pEC50 in [1] is less than 5.30.

Consider `Cc1cc(Br)cc(C)c1Oc1ccc(=O)n(Nc2ccc(C#N)cc2)n1`, for which the pEC50 in data set [6] was 5.53; in data set [7], 6.47; in data set [9], less than 5.00; in data set [1], 6.19. Also, the “Ratio EC50” value in data set [8] is on record as more than 29; in [10], 5. In addition, in data set [4], the selectivity ratio was more than 193. The compound further came in with a CC50 at 48 h in data set [5] of more than 100 µM.

In data set [1], `Cc1cc(Br)cc(C)c1Oc1ccc(=O)n(Nc2ccc(Cl)cc2)n1` showed a pEC50 of 5.50. In data set [4], the selectivity ratio amounted to 20. In data set [5], the CC50 at 48 h was found to be 63.5 µM.

`Cc1cc(C)c(Oc2nn(Nc3ccc(C#N)cc3)c(=O)c3ccccc23)c(C)c1`: the pIC50 in [2] is 3.03. This compound also gave a pEC50 in data set [1] of 5.86. The selectivity ratio in data set [4] worked out at 43.3. The compound further had a CC50 at 48 h in data set [5] of 60.4 µM.

In [1], `Cc1cc(Cl)cc(C)c1Oc1nn(Nc2ccc(C#N)cc2)c(=O)c2ccccc12` had a pEC50 of 5.44. The selectivity ratio in data set [4] is 14.2. The same compound gave a CC50 at 48 h in [5] of 51.2 µM.

On to `Cc1cc(Cl)cc(C)c1Oc1nn(Nc2ccc(Cl)cc2)c(=O)c2ccccc12`, for which the pEC50 in data set [1] is 5.00.

In the case of `Cc1cc(C)c(Nc2ccc(=O)n(Nc3ccc(C#N)cc3)c2)c(C)c1`, the pIC50 in [2] was 3.12. This compound gave a negative-log EC50 (pEC50) in data set [1] of less than 5.00.

The compound `Cc1cc(C)c(Nc2ccc(=O)n(Nc3ccc(C(F)(F)F)cc3)c2)c(C)c1` showed a pEC50 in data set [1] of less than 5.00.

With `Cc1cc(C)c(Nc2ccc(=O)n(Nc3cccc(C#N)c3)c2)c(C)c1`, the pEC50 in [1] was less than 5.00.

Consider `Cc1cc(C)c(Nc2ccnc(Nc3ccc(C#N)cc3)n2)c(C)c1` [DAPIVIRINE], for which the pEC50 was 8.60 in data set [6], 8.70 in data set [7], 7.97 in data set [9] and 8.70 in data set [1]. This compound also showed a negative logarithm of the IC50 (pIC50) in data set [2] of 5.60. Moreover, the “Ratio EC50” value in data set [8] was 5.4; in [10], 1.3. In data set [4], the selectivity ratio worked out at 1440. Also, the 50% cytotoxic concentration (CC50) at 48 h in data set [5] is 2.88 µM.
